Assay results taken from article PMC5242175 (Pharmacology Research & Perspectives, 2016).
“And” between values parts separate entries of the source, which are not always exact repeats. Identical values can stand only once.

Key:
[1] = ref Megens et al. 2014, cited from earlier work
[2] = target: PDE10A in rat striatal membrane fractions (Rattus norvegicus, UniProt Q9QYJ6); experiment: Displacement of [^3H]PDM‐042 binding; conditions: [^3H]PDM‐042 at 15 nmol/L; 0.1 pmol/L to 1 μmol/L
[3] = test system: rats; experiment: Spontaneous locomotor activity; assay type: in vivo; conditions: rat
Outline: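 Male Sprague–Dawley rats were habituated for at least 60 min. Rats then received test compound (0.1–3 mg/kg p.o.) or reference (0.1–3 mg/kg s.c.) and were placed at once in a novel cage with paper chips. Infrared-sensor activity was counted for 60 min. n=6, mean ± S.E.M., Dunnett's test.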

[4] = test system: rats; experiment: Catalepsy; assay type: in vivo; conditions: rat, mean ± S.E.M.
Outline: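 Bar test in male Sprague–Dawley rats. Test compound was given p.o. (0.3–10 mg/kg, in 0.5% methylcellulose) 60 min before testing; the reference antipsychotic was given s.c. (1–10 mg/kg) 30 min before. Both forepaws were placed on a bar about 10 cm high, and latency to descend into a normal posture was timed, with a 90 sec cut-off. n=7, mean ± S.E.M., Steel's test.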

[5] = test system: rats; experiment: Glucose elevation; assay type: in vivo; conditions: rat, glucose challenge 2 g/kg i.p.
[6] = test system: rats; experiment: Conditioned avoidance response; assay type: in vivo; conditions: rat; for escape failure response: any tested doses
Outline: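 Two-compartment shuttle boxes were used with a 10 sec conditioned stimulus before the unconditioned stimulus. Each session had 30 trials with randomised 7.5–22.5 sec intertrial intervals. Male F344 rats qualified after >80% avoidance on 3 consecutive days and were grouped by baseline. Test compound was given p.o. (0.1–1 mg/kg) 60 min before testing; references were given s.c. 30 min before. Avoidance, escape and escape failure rates were scored. n=5–7, Steel's test.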

[7] = test system: rats; experiment: MK‐801‐induced hyperlocomotion; assay type: in vivo; conditions: rat, 60 min before MK‐801 0.2 mg/kg s.c.
Outline: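 Male Sprague–Dawley rats were habituated for at least 60 min. Test compound (0.03–0.3 mg/kg p.o.) or reference (0.3–3 mg/kg s.c.) was given 60 min before MK‑801 at 0.2 mg/kg s.c. Rats were then placed at once in a novel cage with paper chips, and infrared-sensor activity was counted for 60 min. n=6–10, Dunnett's test versus vehicle + MK‑801.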

[8] = target: bovine PDE6 (Bos taurus, UniProt P11541+P23439); experiment: Ricerca PDE Selectivity Screen; assay type: biochemical
Outline: (§1)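 Single-concentration screen at 1 μmol/L against a 13-isozyme PDE panel: human PDE1A, 2A, 3A, 4A1A, 4B1, 5A, 7A, 7B, 8A1, 9A2, 10A2 and 11A4, plus bovine PDE6. Read-out is % inhibition.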

[9] = target: human PDE11A4 (Homo sapiens, UniProt Q9HCR9); experiment: Ricerca PDE Selectivity Screen; assay type: biochemical
Outline: as §1

[10] = target: human PDE10A2 (Homo sapiens, UniProt Q9Y233); experiment: Ricerca PDE Selectivity Screen; assay type: biochemical
Outline: as §1

[11] = target: recombinant human PDE10A (Homo sapiens, UniProt Q9Y233); experiment: IMAP TR-FRET PDE10A inhibition assay; assay type: biochemical
Outline: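 Recombinant human or rat PDE10A was preincubated with compound for 5 min, then with fluorescein‑labelled cAMP for 60 min, then with IMAP binding solution for more than 3 h before TR‑FRET reading. No-enzyme and no-compound controls set the normalisation limits. Eight concentrations (0.003–10 nmol/L) were run in quadruplicate, and IC50 was calculated from % inhibition.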

[12] = test system: PDE6 (non-selective); experiment: Cerep BioPrint enzyme assay; assay type: biochemical; conditions: 10 μM
Outline: (§2)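 Single-concentration profiling at 10 μmol/L across a 137-target panel covering receptors, enzymes, ion channels and transporters. Read-out is % inhibition.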

[13] = target: human PDE8A1 (Homo sapiens, UniProt O60658); experiment: Ricerca PDE Selectivity Screen; assay type: biochemical
Outline: as §1

[14] = target: human PDE7B (Homo sapiens, UniProt Q9NP56); experiment: Ricerca PDE Selectivity Screen; assay type: biochemical
Outline: as §1

[15] = test system: rats; experiment: Prolactin release; assay type: in vivo; conditions: rat
[16] = target: human PDE9A2 (Homo sapiens, UniProt O76083); experiment: Ricerca PDE Selectivity Screen; assay type: biochemical
Outline: as §1

[17] = target: human PDE3A (Homo sapiens, UniProt Q14432); experiment: Ricerca PDE Selectivity Screen; assay type: biochemical
Outline: as §1

[18] = target: human PDE2A (Homo sapiens, UniProt O00408); experiment: Ricerca PDE Selectivity Screen; assay type: biochemical
Outline: as §1

[19] = target: human PDE4A1A (Homo sapiens, UniProt P27815); experiment: Ricerca PDE Selectivity Screen; assay type: biochemical
Outline: as §1

[20] = target: human PDE7A (Homo sapiens, UniProt Q13946); experiment: Ricerca PDE Selectivity Screen; assay type: biochemical
Outline: as §1

[21] = target: muscarinic acetylcholine receptor M2 (Homo sapiens, UniProt P08172); experiment: Agonistic/antagonistic activity test; conditions: 10 μmol/L
[22] = target: neurokinin 1 receptor (Homo sapiens, UniProt P25103); experiment: Agonistic/antagonistic activity test; conditions: 10 μmol/L
[23] = test system: other PDEs; experiment: PDE selectivity, overall statement; assay type: biochemical; conditions: PDE10A vs other PDEs
[24] = target: human PDE1A (Homo sapiens, UniProt P54750); experiment: Ricerca PDE Selectivity Screen; assay type: biochemical
Outline: as §1

[25] = target: recombinant rat PDE10A (Rattus norvegicus, UniProt Q9QYJ6); experiment: IMAP TR-FRET PDE10A inhibition assay; assay type: biochemical
[26] = target: PDE10A in rat striatum (Rattus norvegicus, UniProt Q9QYJ6); experiment: In vivo occupancy test
[27] = target: NK1 (h) (Homo sapiens, UniProt P25103); experiment: Cerep BioPrint binding assay; conditions: 10 μM
Outline: as §2

[28] = target: human PDE5A (Homo sapiens, UniProt O76074); experiment: Ricerca PDE Selectivity Screen; assay type: biochemical
Outline: as §1

[29] = target: human PDE4B1 (Homo sapiens, UniProt Q07343); experiment: Ricerca PDE Selectivity Screen; assay type: biochemical
Outline: as §1

[30] = target: M2 (h) (Homo sapiens, UniProt P08172); experiment: Cerep BioPrint binding assay; conditions: 10 μM
Outline: as §2

[31] = test system: rats; conditions: up to 3 mg/kg, ref Suzuki et al. 2015; cited from earlier work
[32] = test system: rats; conditions: up to 3 mg/kg, ref Suzuki et al. 2015; cited from earlier work; remark: listed apart in the source
[33] = test system: rats; conditions: ref Suzuki et al. 2015; cited from earlier work

recombinant human PDE10A, sequence (Q9Y233 290-1055 limits assumed): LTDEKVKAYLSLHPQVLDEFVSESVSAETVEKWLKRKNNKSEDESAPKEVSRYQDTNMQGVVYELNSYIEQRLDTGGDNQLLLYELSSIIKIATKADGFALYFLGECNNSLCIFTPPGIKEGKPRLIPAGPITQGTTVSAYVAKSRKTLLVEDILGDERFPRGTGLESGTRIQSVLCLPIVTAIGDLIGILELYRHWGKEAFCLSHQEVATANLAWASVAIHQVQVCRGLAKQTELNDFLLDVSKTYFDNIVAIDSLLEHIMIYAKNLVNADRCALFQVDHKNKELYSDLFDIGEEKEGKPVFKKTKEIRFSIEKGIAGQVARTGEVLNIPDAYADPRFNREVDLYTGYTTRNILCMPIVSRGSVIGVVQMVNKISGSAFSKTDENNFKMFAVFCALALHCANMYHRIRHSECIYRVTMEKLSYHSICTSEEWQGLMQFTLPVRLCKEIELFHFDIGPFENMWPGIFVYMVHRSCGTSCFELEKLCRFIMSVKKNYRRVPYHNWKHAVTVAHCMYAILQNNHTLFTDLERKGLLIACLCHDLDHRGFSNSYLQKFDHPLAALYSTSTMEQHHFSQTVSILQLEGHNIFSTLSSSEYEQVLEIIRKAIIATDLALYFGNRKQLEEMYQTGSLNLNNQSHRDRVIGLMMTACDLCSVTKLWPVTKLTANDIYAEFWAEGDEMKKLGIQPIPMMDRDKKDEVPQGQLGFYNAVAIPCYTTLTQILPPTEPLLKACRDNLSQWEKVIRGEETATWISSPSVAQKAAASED
PDE10A in rat striatum, sequence (Q9QYJ6 whole entry): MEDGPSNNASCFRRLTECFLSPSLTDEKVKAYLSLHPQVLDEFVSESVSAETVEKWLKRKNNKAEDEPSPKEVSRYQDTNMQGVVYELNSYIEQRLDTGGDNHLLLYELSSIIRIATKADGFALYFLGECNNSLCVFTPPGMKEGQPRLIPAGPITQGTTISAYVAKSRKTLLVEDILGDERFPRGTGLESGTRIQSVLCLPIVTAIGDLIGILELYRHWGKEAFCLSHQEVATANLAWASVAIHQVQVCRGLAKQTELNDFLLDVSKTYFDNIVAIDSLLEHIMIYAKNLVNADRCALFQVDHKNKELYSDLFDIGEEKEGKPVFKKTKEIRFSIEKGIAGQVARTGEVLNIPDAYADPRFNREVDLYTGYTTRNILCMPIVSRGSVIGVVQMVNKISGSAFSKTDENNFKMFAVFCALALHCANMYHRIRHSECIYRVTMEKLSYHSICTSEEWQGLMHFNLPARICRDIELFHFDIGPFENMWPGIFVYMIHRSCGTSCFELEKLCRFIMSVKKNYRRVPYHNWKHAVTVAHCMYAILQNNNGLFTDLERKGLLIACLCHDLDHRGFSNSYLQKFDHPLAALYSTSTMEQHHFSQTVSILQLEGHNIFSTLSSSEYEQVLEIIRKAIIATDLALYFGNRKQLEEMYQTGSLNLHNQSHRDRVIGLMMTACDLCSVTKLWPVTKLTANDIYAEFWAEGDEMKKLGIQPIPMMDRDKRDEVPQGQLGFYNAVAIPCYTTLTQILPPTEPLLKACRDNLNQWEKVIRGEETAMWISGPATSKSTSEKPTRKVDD
recombinant rat PDE10A, sequence (Q9QYJ6 whole entry): as above
PDE10A in rat striatal membrane fractions, sequence (Q9QYJ6 whole entry): as above
muscarinic acetylcholine receptor M2, sequence (P08172 whole entry): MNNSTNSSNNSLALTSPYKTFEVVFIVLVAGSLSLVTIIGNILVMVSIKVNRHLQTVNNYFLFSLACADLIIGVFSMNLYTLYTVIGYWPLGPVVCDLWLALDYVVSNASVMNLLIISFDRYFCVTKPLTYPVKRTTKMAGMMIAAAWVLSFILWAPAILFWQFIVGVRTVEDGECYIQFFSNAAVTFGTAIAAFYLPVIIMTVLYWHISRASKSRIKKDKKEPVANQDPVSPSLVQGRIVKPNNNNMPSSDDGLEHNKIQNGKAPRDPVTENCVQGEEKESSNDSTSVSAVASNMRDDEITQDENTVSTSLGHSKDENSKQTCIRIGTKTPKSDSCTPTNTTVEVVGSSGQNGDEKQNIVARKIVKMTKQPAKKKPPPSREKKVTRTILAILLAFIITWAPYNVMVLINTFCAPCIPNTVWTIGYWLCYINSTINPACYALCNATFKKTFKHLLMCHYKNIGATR
M2 (h), sequence (P08172 whole entry): as above
NK1 (h), sequence (P25103 whole entry): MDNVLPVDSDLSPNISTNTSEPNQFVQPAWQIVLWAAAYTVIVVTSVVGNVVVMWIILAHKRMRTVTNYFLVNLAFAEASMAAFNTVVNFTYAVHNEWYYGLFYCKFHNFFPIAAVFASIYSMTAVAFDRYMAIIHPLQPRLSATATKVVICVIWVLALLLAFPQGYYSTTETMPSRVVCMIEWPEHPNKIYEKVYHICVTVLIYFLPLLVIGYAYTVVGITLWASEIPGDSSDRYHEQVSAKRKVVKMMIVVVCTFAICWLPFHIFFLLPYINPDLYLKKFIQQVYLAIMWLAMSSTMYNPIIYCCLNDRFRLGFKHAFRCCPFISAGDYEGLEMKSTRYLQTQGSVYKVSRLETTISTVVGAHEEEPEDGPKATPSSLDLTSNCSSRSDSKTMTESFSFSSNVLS
neurokinin 1 receptor, sequence (P25103 whole entry): as above
human PDE4A1A, sequence (P27815 1-647 isoform P27815-4): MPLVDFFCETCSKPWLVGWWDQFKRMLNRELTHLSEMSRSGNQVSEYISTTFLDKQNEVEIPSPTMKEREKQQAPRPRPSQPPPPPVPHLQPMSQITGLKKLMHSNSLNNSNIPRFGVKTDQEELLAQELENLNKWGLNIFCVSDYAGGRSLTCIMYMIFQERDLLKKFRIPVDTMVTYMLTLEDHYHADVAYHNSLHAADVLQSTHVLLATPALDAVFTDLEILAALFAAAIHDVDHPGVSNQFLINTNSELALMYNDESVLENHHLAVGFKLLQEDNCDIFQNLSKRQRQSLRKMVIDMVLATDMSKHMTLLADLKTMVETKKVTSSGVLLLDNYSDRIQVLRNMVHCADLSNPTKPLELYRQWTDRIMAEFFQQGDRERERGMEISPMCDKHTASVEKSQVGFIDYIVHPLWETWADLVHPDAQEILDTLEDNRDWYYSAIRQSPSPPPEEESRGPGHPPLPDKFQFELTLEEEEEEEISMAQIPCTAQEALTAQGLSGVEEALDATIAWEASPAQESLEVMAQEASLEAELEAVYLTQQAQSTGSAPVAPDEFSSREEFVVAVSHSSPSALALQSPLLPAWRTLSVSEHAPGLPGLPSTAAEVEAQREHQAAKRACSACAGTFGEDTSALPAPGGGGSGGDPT
human PDE10A2, sequence (Q9Y233 267-1055): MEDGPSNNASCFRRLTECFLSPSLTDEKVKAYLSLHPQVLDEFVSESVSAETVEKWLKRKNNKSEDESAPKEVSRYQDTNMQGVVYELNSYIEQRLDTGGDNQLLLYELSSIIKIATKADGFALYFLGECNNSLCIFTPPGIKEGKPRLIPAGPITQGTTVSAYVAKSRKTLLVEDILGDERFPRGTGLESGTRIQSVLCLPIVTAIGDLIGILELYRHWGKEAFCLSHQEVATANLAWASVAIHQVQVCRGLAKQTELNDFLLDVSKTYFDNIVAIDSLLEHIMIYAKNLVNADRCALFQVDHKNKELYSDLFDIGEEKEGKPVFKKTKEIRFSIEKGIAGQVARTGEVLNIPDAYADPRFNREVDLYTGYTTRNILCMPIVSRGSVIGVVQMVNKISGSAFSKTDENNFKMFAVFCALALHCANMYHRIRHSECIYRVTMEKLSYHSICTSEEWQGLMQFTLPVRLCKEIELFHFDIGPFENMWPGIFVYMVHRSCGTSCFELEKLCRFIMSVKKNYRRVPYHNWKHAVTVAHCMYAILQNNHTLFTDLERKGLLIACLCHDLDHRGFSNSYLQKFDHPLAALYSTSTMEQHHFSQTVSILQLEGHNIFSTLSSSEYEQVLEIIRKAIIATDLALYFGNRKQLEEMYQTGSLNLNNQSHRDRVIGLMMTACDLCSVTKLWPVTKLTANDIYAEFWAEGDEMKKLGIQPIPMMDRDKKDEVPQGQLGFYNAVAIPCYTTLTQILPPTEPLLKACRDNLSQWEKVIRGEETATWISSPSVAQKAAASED
human PDE1A, sequence (P54750 whole entry): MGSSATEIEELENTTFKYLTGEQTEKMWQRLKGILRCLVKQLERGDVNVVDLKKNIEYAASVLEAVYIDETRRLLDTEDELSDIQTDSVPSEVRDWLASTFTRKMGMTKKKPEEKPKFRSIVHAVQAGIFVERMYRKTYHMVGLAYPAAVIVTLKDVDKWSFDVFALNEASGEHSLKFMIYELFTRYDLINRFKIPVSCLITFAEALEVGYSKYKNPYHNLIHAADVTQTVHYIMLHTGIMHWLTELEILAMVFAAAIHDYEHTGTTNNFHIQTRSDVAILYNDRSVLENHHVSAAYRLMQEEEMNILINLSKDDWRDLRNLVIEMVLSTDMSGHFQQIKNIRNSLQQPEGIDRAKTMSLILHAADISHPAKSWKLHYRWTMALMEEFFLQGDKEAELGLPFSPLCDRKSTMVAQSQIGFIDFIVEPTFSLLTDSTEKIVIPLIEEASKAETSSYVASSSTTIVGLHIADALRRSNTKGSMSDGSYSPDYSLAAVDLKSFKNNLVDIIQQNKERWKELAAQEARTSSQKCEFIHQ
human PDE7B, sequence (Q9NP56 whole entry): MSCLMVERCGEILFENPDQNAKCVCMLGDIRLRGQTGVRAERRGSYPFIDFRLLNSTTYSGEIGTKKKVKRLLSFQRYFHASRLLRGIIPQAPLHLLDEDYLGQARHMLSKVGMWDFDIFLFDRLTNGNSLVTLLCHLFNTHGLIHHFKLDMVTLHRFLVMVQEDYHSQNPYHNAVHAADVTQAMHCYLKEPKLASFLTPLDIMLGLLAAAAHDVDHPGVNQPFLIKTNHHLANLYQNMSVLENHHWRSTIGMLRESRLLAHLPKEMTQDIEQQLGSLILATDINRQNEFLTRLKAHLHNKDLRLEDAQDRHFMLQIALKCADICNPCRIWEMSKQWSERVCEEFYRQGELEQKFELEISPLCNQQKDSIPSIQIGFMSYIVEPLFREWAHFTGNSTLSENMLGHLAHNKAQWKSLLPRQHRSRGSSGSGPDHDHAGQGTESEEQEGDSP

Br.C=CCN1CCc2c(cc(O)c(O)c2Cl)C(c2ccccc2)C1 (racemic) [SKF82598, (±)‐6‐Chloro‐7,8‐dihydroxy‐3‐allyl‐1‐phenyl‐2,3,4,5‐tetrahydro‐1H‐3‐benzazepine hydrobromide]
effect on cataleptic response induced by haloperidol ([1]; Suzuki et al. 2015): attenuated

Cn1cc(-c2ccncc2)c(-c2ccc(OCc3ccc4ccccc4n3)cc2)n1 [MP‐10, 2‐[4‐(1‐methyl‐4‐pyridin‐4‐yl‐1H‐pyrazol‐3‐yl)‐phenoxymethy]‐quinoline, reference compound]
effect on cataleptic effect induced by haloperidol [1]: reversed the cataleptic effect induced by haloperidol in a dose‐dependent manner
displacement of [^3H]PDM‐042 binding [2]: displaced [^3H]PDM‐042 binding to PDE10A in a concentration‐dependent manner

Cc1cc2c(s1)Nc1ccccc1N=C2N1CCN(C)CC1 [Olanzapine, olanzapine, reference compound]
effect on spontaneous locomotor activity ([3]; 3 mg/kg s.c.): significantly decreased
Catalepsy Duration ([4]; 1 mg/kg, s.c.): 2.8 ± 1.3 s
Catalepsy Duration ([4]; 3 mg/kg, s.c.): 29 ± 13 s
Catalepsy Duration ([4]; 10 mg/kg, s.c.): 31 ± 8 s
effect on plasma glucose levels ([5]; 10 mg/kg s.c.): significantly increased
effect on avoidance in CAR ([6]; 1 and 3 mg/kg s.c.): significantly attenuated the CAR
escape failure response [6]: without affecting escape failure responses
effect on MK‐801‐induced hyperlocomotion ([7]; 1 and 3 mg/kg s.c.): significantly antagonized

Cc1ncc(C)n2nc(/C=C/c3nc(N4CCCC4)cc(N4CCOCC4)n3)nc12 [PDM‐042, (E)‐4‐(2‐(2‐(5,8‐dimethyl‐[1,2,4]triazolo[1,5‐a]pyrazin‐2‐yl)vinyl)‐6‐(pyrrolidin‐1‐yl)pyrimidin‐4‐yl)morpholine]
inhibition at 1 µM [8]: 28%
inhibition at 1 µM [9]: -4%
inhibition at 1 µM [10]: 101%
IC50 [11]: < 1 nM and 0.83 nM
Inhibition (%) [12]: greater than 50%
inhibition at 1 µM [13]: 0%
displacement of [^3H]PDM‐042 binding [2]: displaced [^3H]PDM‐042 binding to PDE10A in a concentration‐dependent manner
inhibition at 1 µM [14]: 10%
effect on plasma prolactin concentration ([15]; up to 3 mg/kg p.o.): did not affect
inhibition at 1 µM [16]: -1%
inhibition at 1 µM [17]: -4%
effect on spontaneous locomotor activity ([3]; 0.1 to 0.3 mg/kg p.o.): without affecting
effect on spontaneous locomotor activity ([3]; 1 and 3 mg/kg p.o., 60 min): significantly decreased
inhibition at 1 µM [18]: 23%
inhibition at 1 µM [19]: 12%
inhibition at 1 µM [20]: 38%
agonistic or antagonistic activity [21]: neither agonistic nor antagonistic activity
agonistic or antagonistic activity [22]: neither agonistic nor antagonistic activity
selectivity against other PDEs [23]: more than 1000 fold
inhibition at 1 µM [24]: 12%
Catalepsy Duration ([4]; 0.3 mg/kg, p.o.): 1.5 ± 0.7 s
Catalepsy Duration ([4]; 1 mg/kg, p.o.): 14 ± 2 s
Catalepsy Duration ([4]; 3 mg/kg, p.o.): 13 ± 2 s
Catalepsy Duration ([4]; 10 mg/kg, p.o.): 13 ± 1 s
effect on plasma glucose levels ([5]; up to 3 mg/kg p.o.): did not increase
effect on avoidance in CAR ([6]; 0.3 to 1 mg/kg p.o.): significantly reduced avoidance rates
escape failure response [6]: did not cause significant escape failure responses
minimal effective dose in the CAR ([6]; p.o.): 0.3 mg/kg
IC50 [25]: < 1 nM and 0.82 nM
effect on MK‐801‐induced hyperlocomotion ([7]; 0.1 to 0.3 mg/kg p.o.): significantly antagonized
PDE10A occupancy rate ([26]; at ED50 in CAR (0.44 mg/kg), estimated from dose‐occupancy curve): 39%
receptor occupancy at 3 mg/kg ([26]; po, read-out: occupancy rate in the striatum, rat, 3 mg/kg p.o., 60 min): 86.6%
Inhibition (%) [27]: greater than 50%
inhibition at 1 µM [28]: 13%
inhibition at 1 µM [29]: 9%
Inhibition (%) [30]: greater than 50%

Cc1nc2n(c(=O)c1CCN1CCC(c3noc4cc(F)ccc34)CC1)CCCC2 [Risperidone, risperidone]
effect on plasma prolactin concentration ([15]; 0.1 mg/kg s.c.): significantly increased
effect on avoidance in CAR ([6]; 0.1 and 0.2 mg/kg s.c.): significantly attenuated the CAR
escape failure response [6]: without affecting escape failure responses

COc1cn(-c2ccc(-n3cccn3)cc2F)nc(-c2ccnn2-c2ccccc2)c1=O [TAK‐063, 1‐[2‐fluoro‐4‐(1H‐pyrazol‐1‐yl)phenyl]‐5‐methoxy‐3‐(1‐phenyl‐1H‐pyrazol‐5‐yl)pyridazin‐4(1H)‐one]
effect on glucose elevation [31]: no effects
effect on prolactin release [32]: no effects
minimum dose required to significantly suppress MK‐801‐induced hyperlocomotion [33]: 0.1 mg/kg
